Series [1] is described as follows: Inhibitory activity against phospholipase C isolated from human melanoma. A digest of the protocol:
(§1)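 PI-specific PLC partially purified from RPMI 7272 human melanoma xenografts in nude mice (Q-Sepharose then heparin-Sepharose, 0.35 M NaCl eluate), 20–30 μg protein. Enzyme preincubated with compound 5 min at 37 °C in 25 mM imidazole pH 7.2, 100 mM KCl, 1 mM CaCl2, 0.8 mg/mL deoxycholate. Reaction started with 1 mM phosphatidylinositol, run 15 min at 37 °C, stopped with EDTA.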

A short description of series [2]: Inhibitory activity against phospholipase C isolated from human melanoma; IN-Inactive. In outline: as §1
Series [3] in a line: pKa value was determined. The class given is physicochemical.

Converted amounts (≈) assume the structure as drawn.

For orientation: IC50 means the concentration that gives 50% inhibition. In turn, `O=c1oc2ccccc2cc1[N+](=O)[O-]` displayed an IC50 in series [1] of 16.1 µg/mL (≈ 84.2 µM).
With `CCCCCCCCCCCCCCCC(=O)Oc1ccc2cc([N+](=O)[O-])c(=O)oc2c1`, the IC50 entry in series [2] was “Not Active”.
What is called pKa is the negative logarithm of the acid dissociation constant. Read a high pKa as a group that holds its proton tightly. Regarding `COc1cccc(NC2Oc3ccccc3C=C2[N+](=O)[O-])c1` (stereo unspecified), in series [3], the pKa was found to be 4.2. In series [1], the IC50 was found to be 6.6 µg/mL (≈ 22.1 µM).
In series [1], `CCCCCCCC(=O)Oc1ccc2oc(=O)c([N+](=O)[O-])cc2c1` came in with an IC50 of 4.3 µg/mL (≈ 12.9 µM).
Same read-out and setting: as for `CC(=O)Oc1cccc2cc([N+](=O)[O-])c(=O)oc12`, the figure is 36 µg/mL (≈ 144 µM).
As for `CCCCCCCC(=O)Oc1ccc2cc([N+](=O)[O-])c(=O)oc2c1`, in series [2], the IC50 result is “Not Active”.
Take `O=[N+]([O-])C1=Cc2ccccc2OC1Nc1cccc([N+](=O)[O-])c1` (stereo unspecified): the pKa in series [3] turned out to be 2.47. The molecule also gave an IC50 in series [1] of 7.5 µg/mL (≈ 23.9 µM).
For `COc1ccc2oc(=O)c([N+](=O)[O-])cc2c1`, the IC50 in series [1] was 31 µg/mL (≈ 140 µM).
In the case of `O=[N+]([O-])C1=Cc2ccccc2OC1Nc1ccccc1` (stereo unspecified), in series [3], the pKa was determined as 4.4. The IC50 in series [1] stood at 11.7 µg/mL (≈ 43.6 µM).
In series [3], `O=[N+]([O-])C1=Cc2ccccc2OC1Nc1ccccc1[N+](=O)[O-]` (stereo unspecified) yielded a pKa of -0.26. This molecule showed a concentration for half-maximal inhibition (IC50) in series [1] of 6 µg/mL (≈ 19.2 µM).
On to `O=[N+]([O-])C1=Cc2ccccc2OC1N1CCOCC1` (stereo unspecified), for which the pKa in series [3] stood at 8.33. Besides, in series [1], the half-inhibitory concentration (IC50) is 5 µg/mL (≈ 19.1 µM).
Molecule `CCCCOc1ccc2oc(=O)c([N+](=O)[O-])cc2c1` displayed an IC50 in series [1] of 33.9 µg/mL (≈ 129 µM).
For `O=c1oc2cc(O)ccc2cc1[N+](=O)[O-]`, the IC50 result in series [2] is on record as “Not Active”.
`C=CCCCCCCCCOc1ccc2oc(=O)c([N+](=O)[O-])cc2c1` showed an IC50 in series [1] of 45.1 µg/mL (≈ 131 µM).
With `CCCCCCCCCCOc1ccc2oc(=O)c([N+](=O)[O-])cc2c1`, in series [2], the concentration for half-maximal inhibition (IC50) entry is recorded as “Not Active”.
For the molecule `CCCCCCCOc1ccc2oc(=O)c([N+](=O)[O-])cc2c1`, the IC50 result in series [2] was “Not Active”.
In series [3], `COc1ccc(NC2Oc3ccccc3C=C2[N+](=O)[O-])cc1` (stereo unspecified) showed a pKa of 5.31. For the same molecule, the IC50 in series [1] is 12.9 µg/mL (≈ 43.2 µM).
As to `CCCCCCCC(=O)Oc1cccc2cc([N+](=O)[O-])c(=O)oc12`, the IC50 in series [1] was determined as 17 µg/mL (≈ 51 µM).
With `O=c1oc2ccc(O)cc2cc1[N+](=O)[O-]`, the half-inhibitory concentration (IC50) in series [1] came to 10.9 µg/mL (≈ 52.6 µM).
On the same count and under the same terms, as for `CCCCCCCCCCCCOc1ccc2oc(=O)c([N+](=O)[O-])cc2c1`, the figure is 68.6 µg/mL (≈ 183 µM); as for `O=c1oc2ccc(OCCCCCCCCO)cc2cc1[N+](=O)[O-]`, 9.6 µg/mL (≈ 28.6 µM); as for `O=c1oc2c(O)cccc2cc1[N+](=O)[O-]`, 24.8 µg/mL (≈ 120 µM).
Regarding `C=CCCCCCCCCC(=O)Oc1ccc2oc(=O)c([N+](=O)[O-])cc2c1`, the IC50 in series [1] worked out at 3.2 µg/mL (≈ 8.57 µM).
In turn, `CC(=O)Oc1ccc2oc(=O)c([N+](=O)[O-])cc2c1` registered an IC50 in series [1] of 16 µg/mL (≈ 64.2 µM).
The molecule `COc1ccccc1NC1Oc2ccccc2C=C1[N+](=O)[O-]` (stereo unspecified) showed a pKa in series [3] of 2.52. The molecule also yielded an IC50 in series [1] of 4.5 µg/mL (≈ 15.1 µM).
On to `CCCCCCOc1ccc2oc(=O)c([N+](=O)[O-])cc2c1`, for which the IC50 entry in series [2] was “Not Active”.
For the molecule `O=[N+]([O-])C1=Cc2ccccc2OC1n1cccn1` (stereo unspecified), the pKa in series [3] worked out at 2.48. In series [1], the IC50 is 21 µg/mL (≈ 86.3 µM).
In the case of `O=[N+]([O-])C1=Cc2ccccc2OC1Nc1ccc([N+](=O)[O-])cc1` (stereo unspecified), in series [3], the pKa stood at 1. Further, the IC50 in series [1] was determined as 14.4 µg/mL (≈ 46 µM).
On to `CC(=O)Oc1ccc2cc([N+](=O)[O-])c(=O)oc2c1`, for which the half-maximal inhibitory concentration (IC50) entry in series [2] was “Not Active”.
In series [1], `CCCCCCCCCCCCCCCC(=O)Oc1cccc2cc([N+](=O)[O-])c(=O)oc12` yielded an IC50 of 47 µg/mL (≈ 105 µM).
In series [1], `CCCCCCCCCCCCCCCC(=O)Oc1ccc2oc(=O)c([N+](=O)[O-])cc2c1` gave an IC50 of 28.5 µg/mL (≈ 64 µM).
Still for that read-out and setting: then `CC(C)Oc1ccc2oc(=O)c([N+](=O)[O-])cc2c1`, with 23.5 µg/mL (≈ 94.3 µM).

These data come from ChEMBL document CHEMBL1127578, “Phospholipase C inhibitors: a new class of cytotoxic agents” (J Med Chem, 1994).
